Experimental data gathered from unrelated publications.
Each line is one published result; the experiments were not run side by side.
RET V804M: Proto-oncogene tyrosine-protein kinase receptor Ret (RET, Homo sapiens, UniProt P07949, V804M)
RET: Proto-oncogene tyrosine-protein kinase receptor Ret (RET, Homo sapiens, UniProt P07949)
RET K758M: Proto-oncogene tyrosine-protein kinase receptor Ret (RET, Homo sapiens, UniProt P07949, K758M)
RET V804L: Proto-oncogene tyrosine-protein kinase receptor Ret (RET, Homo sapiens, UniProt P07949, V804L)
RET M918T: Proto-oncogene tyrosine-protein kinase receptor Ret (RET, Homo sapiens, UniProt P07949, M918T)
RET Y791F: Proto-oncogene tyrosine-protein kinase receptor Ret (RET, Homo sapiens, UniProt P07949, Y791F)

| Compound | target | test | conditions | endpoint | result |
| --- | --- | --- | --- | --- | --- |
| O=S(=O)(NC1CCC(c2cc(F)ccc2F)(S(=O)(=O)c2ccc(Cl)cc2)CC1)C(F)(F)F (centres unmarked) | RET V804M | cell-free assay, competition with immobilised ligand | 1 µM | remaining binding | 100% |
| CCOc1ccccc1NC(=O)Nc1cc(OC)c2nc(NC(=O)c3ccccc3)sc2c1 | RET | enzyme activity, inhibitor, radiometric | 0.1 µM | remaining activity | 118% |
| Cc1ccc(C(=O)NCc2ccsc2)cc1C#Cc1cn(C(C)C)c2ncnc(N)c12 | RET | enzyme activity, inhibitor | 1 µM | activity vs control | 4% |
| CCCCN(CCCC)C(=O)CN1C[C@H](c2cc(OC)c3c(c2)OCO3)[C@@H](C(=O)O)[C@@H]1CC(C)(C)CCC | RET V804M | cell-free assay, competition with immobilised ligand | 1 µM | remaining binding | 100% |
| Cc1ccc(-c2nn3c(=O)cc(CNC(=O)Nc4ccc(C)c(Cl)c4)nc3s2)cc1 | RET | enzyme activity, inhibitor, radiometric | 0.1 µM | remaining activity | 116% |
| CO[C@]1(C(=O)N[C@@H](C)c2ccc(-n3cc(F)cn3)nc2)CC[C@H](c2nc(C)cc(Nc3cc(C)[nH]n3)n2)CC1 | RET K758M | thermal stability, DSF | 10 µM | ΔTm | 14.2 °C |
| Cc1cnn2ncc(-c3ccnc(N(C)C)n3)c2c1 | RET | binding | 1 µM | remaining binding | 69% |
| Cc1cccc(NC(=O)CNC(=O)c2ccccc2NS(=O)(=O)c2ccc3[nH]c(=O)[nH]c3c2)c1C | RET | enzyme activity, inhibitor, radiometric | 10 µM | remaining activity | 85.9% |
| COc1cc2c(N3CCN(C(=O)Nc4ccc(OC(C)C)cc4)CC3)ncnc2cc1OCCCN1CCCCC1 | RET | cell-free assay | 0.5 µM | remaining signal | 91.5% |
| O=C(COc1ccc(Cl)cc1C(=O)Nc1ccccc1)Nc1cc(Cl)ccc1-n1cncn1 | RET | enzyme activity, inhibitor, radiometric | 0.1 µM | remaining activity | 107% |
| C[C@@H]1CN(c2cc(-c3nn(C)c4ccc(OC5(C)CC5)cc34)ncn2)C[C@H](C)O1 | RET V804M | cell-free assay, competition with immobilised ligand | 1 µM | remaining binding | 100% |
| N[C@H]1CCN(c2nccc(-c3cnn4ncccc34)n2)C1 | RET V804L | binding | 1 µM | remaining binding | 93% |
| Cc1cnc(NC2CCOCC2)nc1-n1cnc(C(=O)NC(CN)c2cc(F)cc(Cl)c2)c1 (centres unmarked) | RET | enzyme activity, inhibitor, radiometric | 1 µM | remaining activity | 111% |
| CNC(=O)c1cc(Oc2ccc(NC(=O)Nc3ccc(Cl)c(C(F)(F)F)c3)cc2)ccn1 | RET | cell-free assay | 0.5 µM | remaining signal | 1.78% |
| CN(CCCC(F)(F)F)c1nccc(-c2cnn3ncccc23)n1 | RET M918T | binding | 1 µM | remaining binding | 99% |
| N#CCCc1ccc2c(c1)-c1[nH]c3ccc([N+](=O)[O-])cc3c1CC(=O)N2 | RET | cell-free assay | 0.5 µM | remaining signal | 80.8% |
| CN(C)c1ncc(F)c(-c2cnn3ncccc23)n1 | RET V804L | binding | 1 µM | remaining binding | 91% |
| COc1ccc(OC)c(NC(=O)Nc2cc(OC)c3nc(NC(=O)c4ccccc4)sc3c2)c1 | RET | enzyme activity, inhibitor, radiometric | 0.1 µM | remaining activity | 114% |
| COc1ccc(CN2C3CC2CN(c2ccc(-c4cc(OCC(C)(C)O)cn5ncc(C#N)c45)cn2)C3)cn1 | RET K758M | thermal stability, DSF | 10 µM | ΔTm | 11.9 °C |

| Compound | target | test | conditions | endpoint | result |
| --- | --- | --- | --- | --- | --- |
| CCc1cccc(NC(=O)c2cc(-c3ccc(OC)c(S(N)(=O)=O)c3)[nH]n2)c1 | RET | enzyme activity, inhibitor, radiometric | 10 µM | remaining activity | 92.5% |
| O=C1Nc2ccc(Cl)cc2C1=Cc1cc(Cl)c(O)c(Cl)c1 | RET | cell-free assay | 0.5 µM | remaining signal | 80.4% |
| COc1cc(-c2cc(-c3ccc(N4CCNCC4)cc3)cnc2N)cc(OC)c1OC | RET Y791F | enzyme activity, inhibitor | 1 µM | inhibition | 13% |
| O=C(N1CCS(=O)(=O)CC1)N1C[C@H](c2ccc(OC(F)(F)F)cc2)C[C@H](c2nc(C3CC3)no2)C1 | RET V804L | cell-free assay, competition with immobilised ligand | 1 µM | remaining binding | 99% |
| COc1cc(NC(=O)Nc2cc(OC)c3nc(NC(=O)c4ccccc4)sc3c2)cc(OC)c1 | RET | enzyme activity, inhibitor, radiometric | 0.1 µM | remaining activity | 112% |
| Cc1cc(NC(=O)c2cccc3cc(-c4cccc5[nH]nc(N)c45)ccc23)ccc1F | RET | enzyme activity, inhibitor | 0.1 µM | activity vs control | 37% |
| O=C(NS(=O)(=O)c1ccc(NCC2CCOCC2)c([N+](=O)[O-])c1)c1ccc(N2CCN(Cc3ccc(C(F)(F)F)cc3-c3ccc(Cl)cc3)CC2)cc1Oc1cnc2[nH]ccc2c1 | RET V804M | cell-free assay, competition with immobilised ligand | 1 µM | remaining binding | 100% |
| Nc1ncnc2occ(-c3ccc(NC(=O)Nc4cc(C(F)(F)F)ccc4F)cc3)c12 | RET M918T | cell-free assay | 20 µM | remaining signal | 0% |
| CC/C(=N\NC(=O)NCc1cccc(O)c1)c1ccc(O)c(C)c1O | RET Y791F | enzyme activity, inhibitor | 0.1 µM | inhibition | 2.9% |
| C[C@H]1CCN(c2nccc(-c3cnn4ncccc34)n2)C1 | RET V804M | binding | 1 µM | remaining binding | 84% |
| CCCOc1ccc(OC)c(F)c1C(=O)c1ccc(C(=O)N[C@@H]2CNC[C@H]2NC(=O)c2ccc3[nH]ncc3c2)cc1 | RET | enzyme activity, inhibitor | 0.5 µM | remaining activity | 54% |
| CCOCCn1cc(C(=O)Nc2ccc(-n3nc(-c4cccnc4)cc3C(F)(F)F)cn2)ccc1=O | RET | cell-free assay, competition with immobilised ligand | 1 µM | remaining binding | 83% |
| Cc1ccc(C(=O)Nc2ccc(CN3CCN(C)CC3)c(C(F)(F)F)c2)cc1C#Cc1cnc2cccnn12 | RET V804L | enzyme activity | 23.5 nM | remaining activity | 17% |
| Cc1cc(C)c(-n2ccn3nc(-c4cccnc4)cc23)cc1NC(=O)c1cc(C#N)cc(S(F)(F)(F)(F)F)c1 | RET V804M | cell-free assay, competition with immobilised ligand | 0.1 µM | remaining binding | 94.5% |
| c1cnn2ncc(-c3ccnc(N4CCC45COC5)n3)c2c1 | RET M918T | binding | 1 µM | remaining binding | 97% |
| CCOC(=O)N1CCN(c2nc(Nc3ccc(C)cc3)c3nn[nH]c3n2)CC1 | RET | enzyme activity, inhibitor, radiometric | 0.1 µM | remaining activity | 128% |
| O=C(Nc1cccnn1)N1CCC(=Cc2cccc(Oc3ccc(C(F)(F)F)cn3)c2)CC1 | RET V804M | cell-free assay, competition with immobilised ligand | 1 µM | remaining binding | 100% |
| COc1cc2ncnc(Nc3ccc(Oc4ccccc4)cc3C)c2cc1OC | RET V804L | enzyme activity, inhibitor | 1 µM | inhibition | 3% |
| C=CC(=O)Nc1cc(Nc2nccc(Nc3cc(Cl)c(F)cc3C(C)(C)O)n2)c(OC)cc1N1CC[C@@H](N(C)C)C1 | RET | enzyme activity, inhibitor | 1 µM | inhibition | 1% |
